≈ marks a conversion by molar mass, not a printed value. Calls of active or inactive are those of the source. No cut-off for these calls is given here.

By thermodynamic solubility is commonly meant the concentration in solution at equilibrium with solid. The IC50 is the concentration that inhibits the measured activity by half. In general, inhibition refers to the relative decrease from the control value, in per cent. In general, half-life refers to the time in which the quantity being followed falls by half.

Data set [1] is described as follows: Aqueous solubility of the compound at 1 mg incubated for 24 hrs under shaking condition by LC-MS/MS analysis. Particulars: water. The class given is physicochemical.
Data set [2] can be described thus: Permeability of the compound at pH 7.4 at 500 uM incubated for 5 hrs by PAMPA based UV/LC-MS analysis. The class given is ADME. To be noted: read-out: permeability. The gist of the method: (§1)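 Donor: compound diluted from 1 mM DMSO stock to 500 µM final in phosphate buffer (pH 7.4, 25 mM). Filter coated with 1% phosphatidylcholine in dodecane; acceptor 50% DMSO/phosphate buffer. 5 h at room temperature with gentle shaking. Donor and acceptor measured by UV/LC-MS; Papp and %MR calculated by equation. Three independent experiments.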
(In general: The PAMPA barrier holds no transporters, so it reflects passive diffusion.)

Data set [3] in a line: Permeability of the compound at pH 7.4 assessed as membrane retension at 500 uM incubated for 5 hrs by PAMPA based UV/LC-MS analysis. Format: ADME. To be noted: pH 7.4, 5 h. In outline:
as §1

Data set [4] in a line: Metabolic stability in human liver microsomes assessed as parent compound remaining at 50 uM incubated for 1 hr in the presence of NADPH regenerating system by UV/LC-MS analysis. Format: ADME, Microsome. Particulars: read-out: Stability. In outline:
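Human liver microsomes (0.2 mg/mL) with NADPH regenerating system and 50 µM compound in DMSO/phosphate buffer (pH 7.4, 25 mM), 1 h at 37 °C. Reaction quenched with acetonitrile and centrifuged; supernatant dried, taken up in methanol, and unmetabolised compound measured by UV/LC-MS. Three independent experiments.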
On the technique in general: Liver microsomes are vesicles of endoplasmic reticulum, rich in cytochrome P450 enzymes.

Data set [5] deals with HepG2. Nature of the data set: Cytotoxicity against human HepG2 cells assessed as reduction in cell viability measured after 48 hrs by MTT assay. To be noted: HepG2, 48 h. The class given is functional, cell-based. The gist of the method: (§2)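 HepG2, Huh-7 or A2780 cells in DMEM with 10% FBS, 37 °C, 5% CO2. 2.5 × 10^4 cells seeded per well; compounds in DMSO added next day at 0.1, 1.0, 10.0 and 100.0 µM for 24, 48 or 72 h. IC50 from MTT dose-response by sigmoid fit. Means ± S.D. of three independent experiments in triplicate.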
Background: Tetrazolium dyes change colour on reduction, which living cells bring about.

Data set [6] has as its system HepG2. As to the kind of experiment: Cytotoxicity against human HepG2 cells assessed as reduction in cell viability measured after 24 hrs by MTT assay. Format: functional, cell-based. Particulars: HepG2, 24 h. The gist of the method: as §2
For data set [7], the target named is T1, Serine/threonine-protein kinase Sgk1 (Homo sapiens) (UniProt O00141).
T1 sequence (whole entry): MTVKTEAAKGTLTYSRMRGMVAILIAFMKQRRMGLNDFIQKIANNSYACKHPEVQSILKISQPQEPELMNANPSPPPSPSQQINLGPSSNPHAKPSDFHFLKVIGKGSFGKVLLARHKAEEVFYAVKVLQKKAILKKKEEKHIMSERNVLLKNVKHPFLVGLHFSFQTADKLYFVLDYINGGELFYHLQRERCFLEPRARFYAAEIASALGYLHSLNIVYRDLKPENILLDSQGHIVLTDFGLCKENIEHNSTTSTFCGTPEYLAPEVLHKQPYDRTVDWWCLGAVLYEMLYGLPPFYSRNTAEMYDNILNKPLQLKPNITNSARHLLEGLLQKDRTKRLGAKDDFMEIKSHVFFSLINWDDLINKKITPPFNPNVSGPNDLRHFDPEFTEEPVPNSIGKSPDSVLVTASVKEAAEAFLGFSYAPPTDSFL
Nature of the data set: Inhibition of Sgk1 (unknown origin) at 12.5 uM using peptide substrate incubated for 30 mins in the presence of ATP by scintillation counting method relative to control.

Data set [8] deals with T1, Serine/threonine-protein kinase Sgk1 (Homo sapiens). Nature of the data set: Inhibition of Sgk1 (unknown origin) at 0.6 uM using peptide substrate incubated for 30 mins in the presence of ATP by scintillation counting method relative to control.
Data set [9] relates to HepG2. As to the kind of experiment: Cytotoxicity against human HepG2 cells assessed as reduction in cell viability measured after 72 hrs by MTT assay. To be noted: HepG2, 72 h. Format: functional, cell-based. The gist of the method:
as §2

For data set [10], the system named is Huh-7. As to the kind of experiment: Cytotoxicity against human Huh-7 cells assessed as reduction in cell viability measured after 24 hrs by MTT assay. Format: functional, cell-based. Particulars: Huh-7, 24 h. The gist of the method: as §2
The test system of data set [11] is Huh-7. Nature of the data set: Cytotoxicity against human Huh-7 cells assessed as reduction in cell viability measured after 48 hrs by MTT assay. The class given is functional, cell-based. Particulars: Huh-7, 48 h. The gist of the method:
as §2

For data set [12], the system named is Huh-7. Nature of the data set: Cytotoxicity against human Huh-7 cells assessed as reduction in cell viability measured after 72 hrs by MTT assay. Format: functional, cell-based. To be noted: Huh-7, 72 h. The gist of the method:
as §2

Data set [13] deals with HepG2. As to the kind of experiment: Antitumor activity against human HepG2 cells xenografted in female nude mouse assessed as reduction in tumor growth at 9.5 mg/kg, ip administered for 5 days/week and measured every 7 days for 21 days. To be noted: time 21.0 day, in the assay text read “administered daily” for “administered for 5 days/week”. Format: functional, organism-based. The gist of the method: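 HepG2 cells (2.5 × 10^6, in 1:1 serum-free RPMI/Matrigel) injected subcutaneously in the dorsal posterior-lateral right region of 6-week-old female nude mice. Five mice per group, randomised. Dosing i.p. five days/week, started when tumours reached 100 mm3. Si113 was given in DMSO and prodrugs in saline, dosed to equal molar amounts. Caliper volume (π/6 × a2 × b) measured every 7 days; on day 21 tumours were excised and weighed.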

The test system of data set [14] is A2780. As to the kind of experiment: Cytotoxicity against human A2780 cells assessed as reduction in cell viability measured after 24 hrs by MTT assay. Format: functional, cell-based. Particulars: A2780, 24 h. In outline:
as §2

Data set [15] deals with A2780. As to the kind of experiment: Cytotoxicity against human A2780 cells assessed as reduction in cell viability measured after 48 hrs by MTT assay. Format: functional, cell-based. Particulars: A2780, 48 h. In outline: as §2
Data set [16] has as its system A2780. Nature of the data set: Cytotoxicity against human A2780 cells assessed as reduction in cell viability measured after 72 hrs by MTT assay. The class given is functional, cell-based. To be noted: A2780, 72 h. In outline:
as §2

Data set [17] can be described thus: Drug concentration in nude female mouse tumor mass xenografted with human A2780 cells at 9.5 mg/kg, ip administered as single dose incubated for 24 hrs followed by heparin treatment by LC-MS/MS analysis. The class given is ADME, organism-based, Neoplasm. Particulars: in vivo. In outline:
(§3)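 Female nude mice, xenografted subcutaneously with 2.5 × 10^6 A2780TC cells or left non-xenografted, two per group. Single i.p. dose: Si113 9.5 mg/kg in DMSO or prodrug 21 mg/kg in saline. At 24 h, heparin i.p. (5000 U/kg), then sacrifice under CO2. Plasma, tumour and organs extracted with acetonitrile/internal standard and analysed by LC-MS/MS.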

The nature of data set [18]: Drug concentration in nude female mouse ovarian tissue xenografted with human A2780 cells at 9.5 mg/kg, ip administered as single dose incubated for 24 hrs followed by heparin treatment by LC-MS/MS analysis. Format: ADME, organism-based, Female gonad. To be noted: in vivo. The gist of the method:
as §3

Data set [19] deals with A2780TC. As to the kind of experiment: Antitumor activity against paclitaxel resistant human A2780TC cells xenografted in nude mouse assessed as reduction in tumor volume at 9.3 mg/kg/day, ip administered for 5 days/ week and measured every 7 days for 21 days. The class given is functional, organism-based. To be noted: time 21.0 day.
In data set [20] the test system is A2780TC. Nature of the data set: Antitumor activity against paclitaxel resistant human A2780TC cells xenografted in nude mouse assessed as reduction in tumor volume at 9.3 mg/kg/day, ip administered for 5 days/ week and measured every 7 days for 21 days in the presence of paclitaxel. The class given is functional, organism-based. To be noted: time 21.0 day.
Data set [21] relates to A2780TC. Nature of the data set: Antitumor activity against paclitaxel resistant human A2780TC cells xenografted in nude mouse assessed as reduction in tumor growth at 5 mg/kg/day, ip administered for 5 days/ week and measured every 7 days for 21 days. Format: functional, organism-based. To be noted: time 21.0 day.
A short description of data set [22]: Drug concentration in naive BALB/C mouse liver at 21 mg/kg, ip administered as single dose incubated for 24 hrs followed by heparin treatment by LC-MS/MS analysis. Format: ADME, organism-based. Particulars: in vivo. In outline:
(§4)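 Healthy male BALB/c mice, 4–6 weeks old, given a single i.p. 21 mg/kg prodrug dose in saline. At 24 h, heparin i.p. (5000 U/kg), then sacrifice under CO2. Organs homogenised with acetonitrile containing internal standard, centrifuged, filtered and quantified by LC-MS/MS against calibration curves. n = 3 per time point.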

Data set [23] is described as follows: Stability of the compound in human plasma assessed as half life at 3 mM measured up to 24 hrs by UV/LC-MS analysis. Format: ADME, cell-free.
In data set [24] the target is plasmin (Homo sapiens, UniProt P00747). As to the kind of experiment: Stability of the compound in human plasmin solution assessed as half life at 7.5 mM measured up to 24 hrs by UV/LC-MS analysis. The class given is ADME. In outline:
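Human plasmin mixed with Tris buffer (pH 7.4, 100 mM) and prodrug (7.5 mM DMSO stock), incubated at 37 °C. Samples taken from 0 to 24 h, quenched with cold acetonitrile and centrifuged; analysed by UV/LC-MS. t1/2 is time to 50% hydrolysis.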

Data set [25] is described as follows: Drug concentration in naive BALB/C mouse kidney at 21 mg/kg, ip administered as single dose incubated for 24 hrs followed by heparin treatment by LC-MS/MS analysis. The class given is ADME, organism-based. Particulars: in vivo. In outline:
as §4

A short description of data set [26]: Drug concentration in nude female mouse tumor mass xenografted with human A2780 cells at 21 mg/kg, ip administered as single dose incubated for 24 hrs followed by heparin treatment by LC-MS/MS analysis. The class given is ADME, organism-based, Neoplasm. To be noted: in vivo. The gist of the method: as §3
Data set [27] is described as follows: Drug concentration in nude female mouse ovarian tissue xenografted with human A2780 cells at 21 mg/kg, ip administered as single dose incubated for 24 hrs followed by heparin treatment by LC-MS/MS analysis. Format: ADME, organism-based, Female gonad. To be noted: in vivo. The gist of the method:
as §3

Chain of plasmin (P00747 97-580 limits assumed): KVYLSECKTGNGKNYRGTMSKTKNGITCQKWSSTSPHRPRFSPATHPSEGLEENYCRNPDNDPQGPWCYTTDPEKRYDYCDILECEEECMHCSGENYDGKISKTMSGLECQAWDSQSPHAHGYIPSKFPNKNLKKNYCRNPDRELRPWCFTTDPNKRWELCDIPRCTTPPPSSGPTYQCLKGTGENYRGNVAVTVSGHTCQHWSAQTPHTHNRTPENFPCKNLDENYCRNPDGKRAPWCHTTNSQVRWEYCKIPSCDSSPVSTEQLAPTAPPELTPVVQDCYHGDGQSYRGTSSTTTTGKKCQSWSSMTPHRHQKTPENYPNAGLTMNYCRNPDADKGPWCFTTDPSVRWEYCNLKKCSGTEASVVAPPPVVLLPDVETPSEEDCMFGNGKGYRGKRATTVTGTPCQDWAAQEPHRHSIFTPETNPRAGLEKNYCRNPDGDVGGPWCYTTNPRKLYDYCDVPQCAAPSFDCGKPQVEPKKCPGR
Chain of plasmin (P00747 581-810 limits assumed): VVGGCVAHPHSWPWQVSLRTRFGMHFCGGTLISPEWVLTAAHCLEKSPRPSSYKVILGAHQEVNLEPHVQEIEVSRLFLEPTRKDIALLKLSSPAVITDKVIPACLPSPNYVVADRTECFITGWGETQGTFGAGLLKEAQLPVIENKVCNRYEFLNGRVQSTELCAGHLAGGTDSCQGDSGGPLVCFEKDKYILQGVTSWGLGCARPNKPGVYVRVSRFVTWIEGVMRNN

In [1], `OCCNc1nc(NCCc2ccccc2)c2cnn(/C=C/c3ccccc3)c2n1` showed a solubility (thermodynamic) at 24 h of 0.4 µg/mL (≈ 0.999 µM). Moreover, the Papp at 5 h, 500 µM in [2] came out at 2.6 ×10⁻⁶ cm/s. For the same compound, in [3], the permeability is 86.2%. Further, the remaining at 1 h, 50 µM in data set [4] was found to be 84%. Moreover, the IC50 amounted to 8.29 µM in [5]; 15.9 µM in data set [6]; 3.15 µM in [9]; 2.05 µM in data set [10]; 1.88 µM in [11]; 0.58 µM in data set [12]. The IC50 in data set [14] was found to be 25.6 µM; in data set [15], 4.56 µM; in [16], 3.47 µM. Moreover, the results for the inhibition in data set [7] and in [8] were more than 90% and 75%, respectively. The outcome in [13], in data set [19] and in [20] was Active. Moreover, the figures for the Drug uptake in data set [17] and in data set [18] were 2.2 nmol/g and 1.89 nmol/g, respectively.

On to `CC(=O)O[C@H]1C(=O)[C@@]2(C)[C@H]([C@H](OC(=O)c3ccccc3)[C@]3(O)C[C@H](OC(=O)[C@H](O)[C@@H](NC(=O)c4ccccc4)c4ccccc4)C(C)=C1C3(C)C)[C@]1(OC(C)=O)CO[C@@H]1C[C@@H]2O`, for which, in data set [21], the outcome was inactive.

On to `C[C@@H](N)C(=O)N[C@@H](Cc1ccccc1)C(=O)N[C@@H](CCCCN)C(=O)NCCCCC(=O)OCCNc1nc(NCCc2ccccc2)c2cnn(/C=C/c3ccccc3)c2n1.O=C(O)C(F)(F)F.O=C(O)C(F)(F)F`, for which the Drug uptake is 11.05 nmol/g in [22] and 3.01 nmol/g in data set [25]. In data set [1], this compound displayed a solubility (thermodynamic) at 24 h of more than 1000 µg/mL. The Papp at 5 h, 500 µM in data set [2] was found to be 0.2 ×10⁻⁶ cm/s. In addition, in data set [23], the half-life was 4.6 h. Also, in [24], the half-life at 7500 µM was 3.1 h.

Turning to `C[C@@H](N)C(=O)N[C@@H](Cc1ccccc1)C(=O)N[C@@H](CCCCN)C(=O)OCCNc1nc(NCCc2ccccc2)c2cnn(/C=C/c3ccccc3)c2n1.O=C(O)C(F)(F)F.O=C(O)C(F)(F)F`, the Drug uptake in data set [22] turned out to be 0.81 nmol/g; in data set [25] it was 1.77 nmol/g; in [26], 5.69 nmol/g; in data set [27] it was 4.11 nmol/g. The compound further came in with a solubility (thermodynamic) at 24 h in [1] of more than 1000 µg/mL. The Papp at 5 h, 500 µM in data set [2] came to 0.2 ×10⁻⁶ cm/s. Further, the half-life in data set [23] was 0.3 h. Also, in data set [24], the half-life at 7500 µM is 1.5 h.

The values above are taken from ChEMBL document CHEMBL4840302, “Si113-prodrugs selectively activated by plasmin against hepatocellular and ovarian carcinoma” (Eur J Med Chem, 2021).
